Results on eleven molecules are retold here after ChEMBL document CHEMBL1153408, “Molecular modeling studies and in vitro bioactivity evaluation of a set of novel 5-nitro-heterocyclic derivatives as anti-T. cruzi agents” (2009).

Format in all cases: functional
Assay [1] concerns Trypanosoma cruzi. The assay is described as follows: Antitrypanosomal activity against Trypanosoma cruzi Y epimastigotes assessed as parasite growth at 10 ug/ml after 24 hrs. A digest of the protocol:
(§1)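 Y strain epimastigotes grown in LIT medium (pH 7.2, 10% FBS, 2% hemoglobin). Compounds dissolved in DMSO and diluted into LIT. Parasites added at an initial 10^6/mL and incubated at 28 °C for 24 h. Cells counted in a Neubauer chamber at 0 h and 24 h, in triplicate. Growth % = (L24 − L0) × 100/L0.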

The test system of assay [2] is Trypanosoma cruzi. The assay is described as follows: Antitrypanosomal activity against Trypanosoma cruzi Y epimastigotes assessed as parasite growth at 1 ug/ml after 24 hrs. A digest of the protocol:
as §1

Assay [3] concerns Trypanosoma cruzi. Kind of assay: Antitrypanosomal activity against Trypanosoma cruzi Y epimastigotes assessed as parasite growth at 20 ug/ml after 24 hrs. A digest of the protocol:
as §1

Turning to `CN(C)c1ccc(C(=O)N/N=C/c2ccc([N+](=O)[O-])s2)cc1`, the Activity in the assay with Trypanosoma cruzi [1] is reported as 43.6%. Moreover, in the assay on Trypanosoma cruzi [2], the Parasite growth came to 10%. For the same molecule, the “Parasite growth over 24 h” value in the assay with Trypanosoma cruzi [3] worked out at 0%.

For the molecule `NS(=O)(=O)c1ccc(C(=O)N/N=C/c2ccc([N+](=O)[O-])s2)cc1`, the Activity with Trypanosoma cruzi [1] came out at 18.2%. Moreover, in the assay with Trypanosoma cruzi [2], the Parasite growth came to 16%. The “Parasite growth over 24 h” value in the assay with Trypanosoma cruzi [3] is 19%.

Consider `COc1ccc(C(=O)N/N=C/c2ccc([N+](=O)[O-])s2)cc1`, for which the Activity in the assay on Trypanosoma cruzi [1] is 0%. Further, the Parasite growth in the assay on Trypanosoma cruzi [2] came to 100%. Besides, the “Parasite growth over 24 h” value in the assay with Trypanosoma cruzi [3] was 0%.

Consider `O=C(N/N=C/c1ccc([N+](=O)[O-])o1)c1ccccc1`, for which the Activity in the assay on Trypanosoma cruzi [1] is 0%. Besides, the Parasite growth in the assay with Trypanosoma cruzi [2] worked out at 0%. Further, the “Parasite growth over 24 h” value in the assay on Trypanosoma cruzi [3] turned out to be 0%.

As for `O=C(N/N=C/c1ccc([N+](=O)[O-])o1)c1ccc(Cl)cc1`, the Activity with Trypanosoma cruzi [1] was determined as 0%. The Parasite growth in the assay with Trypanosoma cruzi [2] was found to be 0%. For the same molecule, the “Parasite growth over 24 h” value in the assay on Trypanosoma cruzi [3] is reported as 0%.

As for `O=C(N/N=C/c1ccc([N+](=O)[O-])s1)c1ccc(C(F)(F)F)cc1`, the Activity in the assay on Trypanosoma cruzi [1] came to 0%. For the same molecule, the Parasite growth in the assay on Trypanosoma cruzi [2] is given as 28.4%. In the assay with Trypanosoma cruzi [3], the “Parasite growth over 24 h” value was determined as 0%.

Regarding `O=C(N/N=C/c1ccc([N+](=O)[O-])s1)c1ccccc1`, the Activity with Trypanosoma cruzi [1] worked out at 57.3%. Moreover, the Parasite growth in the assay on Trypanosoma cruzi [2] came to 13%. For the same molecule, the “Parasite growth over 24 h” value in the assay on Trypanosoma cruzi [3] is on record as 0%.

Take `O=C(Cn1ccnc1[N+](=O)[O-])NCc1ccccc1` [BENZNIDAZOLE]: the Activity in the assay on Trypanosoma cruzi [1] is on record as 30%. Further, the “Parasite growth over 24 h” value in the assay on Trypanosoma cruzi [3] is listed as 3%.

As for `O=C(N/N=C/c1ccc([N+](=O)[O-])s1)c1ccc(Cl)cc1`, in the assay on Trypanosoma cruzi [1], the Activity is recorded as 0%. Besides, the Parasite growth in the assay on Trypanosoma cruzi [2] was 4%. Besides, the “Parasite growth over 24 h” value in the assay on Trypanosoma cruzi [3] was 0%.

For the molecule `N#Cc1ccc(C(=O)N/N=C/c2ccc([N+](=O)[O-])s2)cc1`, in the assay with Trypanosoma cruzi [1], the Activity worked out at 0%.

For `O=C(N/N=C/c1ccc([N+](=O)[O-])s1)c1ccc(O)cc1`, in the assay with Trypanosoma cruzi [1], the Activity stood at 56.6%.
